According to ChEMBL document CHEMBL4196164, “Tariquidar-Related Chalcones and Ketones as ABCG2 Modulators” (ACS Med Chem Lett, 2018):

Assays:
[1] = target: T1, Broad substrate specificity ATP-binding cassette transporter ABCG2 (Homo sapiens, UniProt Q9UNQ0); assay: Inhibition of ABCG2 in human MCF7/Topo cells after 2 hrs by Hoechst 33342 staining based fluorescence assay; type: cell-based
T1 sequence (Q9UNQ0 whole entry): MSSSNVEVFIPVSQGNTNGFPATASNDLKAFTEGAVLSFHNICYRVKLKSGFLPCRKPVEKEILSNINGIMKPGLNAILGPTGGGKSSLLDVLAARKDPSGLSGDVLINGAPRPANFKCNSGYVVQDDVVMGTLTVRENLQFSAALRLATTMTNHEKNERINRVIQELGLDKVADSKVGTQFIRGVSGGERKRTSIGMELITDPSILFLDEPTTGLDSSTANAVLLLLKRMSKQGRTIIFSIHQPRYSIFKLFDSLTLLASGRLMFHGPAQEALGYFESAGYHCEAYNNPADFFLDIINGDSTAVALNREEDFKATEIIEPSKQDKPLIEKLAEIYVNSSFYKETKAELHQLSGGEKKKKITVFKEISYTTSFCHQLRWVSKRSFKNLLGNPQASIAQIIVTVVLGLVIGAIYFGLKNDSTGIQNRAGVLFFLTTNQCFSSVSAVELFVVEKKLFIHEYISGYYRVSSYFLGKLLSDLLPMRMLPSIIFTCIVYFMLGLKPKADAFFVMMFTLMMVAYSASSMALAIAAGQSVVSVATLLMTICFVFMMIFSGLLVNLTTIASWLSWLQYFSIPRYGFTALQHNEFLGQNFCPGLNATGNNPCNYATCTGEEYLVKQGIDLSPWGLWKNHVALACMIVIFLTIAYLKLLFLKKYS
How it was run: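 ABCG2-overexpressing MCF-7/Topo cells, Hoechst 33342 accumulation in microplate format; inhibition expressed relative to 10 μM FTC (100%). Relative IC50 taken as the midpoint between lower and upper plateaus of each compound's own concentration–response curve, from four-parameter fit; mean ± SEM of three independent experiments in triplicate.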

ABCG2 = target: T2, ABCG2 (Homo sapiens, UniProt Q9UNQ0); assay: Inhibition of ABCG2 in human MCF7/Topo cells at 100 uM after 2 hrs by Hoechst 33342 staining based fluorescence assay relative to 10 uM FTC; type: cell-based; conditions: probe Hoechst 33342, read-out: Imax
T2 sequence (Q9UNQ0 whole entry): T1 sequence (Q9UNQ0 whole entry)
How it was run: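 Hoechst 33342 microplate assay in ABCG2-overexpressing MCF-7/Topo cells; maximal inhibitory effect taken as inhibition at the highest concentration (100 μM) of compound, expressed relative to the inhibition from 10 μM FTC set as 100%.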

ABCB1 = ABCB1 (Homo sapiens, UniProt P08183); assay: Inhibition of ABCB1 in human KBV1 cells at 10 uM measured after 10 mins by calcein-AM dye based fluorescence assay relative to 10 uM tariquidar; type: cell-based; conditions: probe calcein-AM
ABCC1 = ABCC1 (Homo sapiens, UniProt P33527); assay: Inhibition of human ABCC1 expressed in MDCK2 cells at 10 uM after 60 mins by calcein-AM dye based fluorescence assay relative to 30 uM reversan; type: cell-based; conditions: MDCK2 cells that express human ABCC1, probe calcein-AM
[2] = Stability of the compound in DMEM measured over 24 hrs by HPLC analysis; type: physicochemical
How it was run: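 Compounds incubated in assay medium (DMEM with 10% fetal calf serum) at 37 °C; aliquots analysed by HPLC over 24 h for cleavage or degradation products.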

[3] = Cytotoxicity against human MCF7/Topo cells at 0.1 to 10 uM measured up to 120 hrs by crystal violet staining based assay; type: cell-based
How it was run: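 Kinetic chemosensitivity assay on proliferating ABCG2-overexpressing MCF-7/Topo cells under long-term exposure at 100 nM, 1, 3 and 10 μM; 100 nM vinblastine as positive control, DMSO vehicle as negative control; growth curves followed over time.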

[4] = target: T1, Broad substrate specificity ATP-binding cassette transporter ABCG2; assay: Inhibition of ABCG2 (unknown origin) expressed in HEK293 cells assessed as reduction in mitoxantrone efflux measured after 30 mins by fluorescence assay; type: cell-based
[5] = target: T1, Broad substrate specificity ATP-binding cassette transporter ABCG2; assay: Inhibition of ABCG2 (unknown origin) expressed in MDCK2 cells incubated for 30 mins measured at 60 secs interval for 120 mins by Hoechst 33342 staining based fluorescence assay; type: cell-based

Sequence of ABCC1 (P33527 whole entry): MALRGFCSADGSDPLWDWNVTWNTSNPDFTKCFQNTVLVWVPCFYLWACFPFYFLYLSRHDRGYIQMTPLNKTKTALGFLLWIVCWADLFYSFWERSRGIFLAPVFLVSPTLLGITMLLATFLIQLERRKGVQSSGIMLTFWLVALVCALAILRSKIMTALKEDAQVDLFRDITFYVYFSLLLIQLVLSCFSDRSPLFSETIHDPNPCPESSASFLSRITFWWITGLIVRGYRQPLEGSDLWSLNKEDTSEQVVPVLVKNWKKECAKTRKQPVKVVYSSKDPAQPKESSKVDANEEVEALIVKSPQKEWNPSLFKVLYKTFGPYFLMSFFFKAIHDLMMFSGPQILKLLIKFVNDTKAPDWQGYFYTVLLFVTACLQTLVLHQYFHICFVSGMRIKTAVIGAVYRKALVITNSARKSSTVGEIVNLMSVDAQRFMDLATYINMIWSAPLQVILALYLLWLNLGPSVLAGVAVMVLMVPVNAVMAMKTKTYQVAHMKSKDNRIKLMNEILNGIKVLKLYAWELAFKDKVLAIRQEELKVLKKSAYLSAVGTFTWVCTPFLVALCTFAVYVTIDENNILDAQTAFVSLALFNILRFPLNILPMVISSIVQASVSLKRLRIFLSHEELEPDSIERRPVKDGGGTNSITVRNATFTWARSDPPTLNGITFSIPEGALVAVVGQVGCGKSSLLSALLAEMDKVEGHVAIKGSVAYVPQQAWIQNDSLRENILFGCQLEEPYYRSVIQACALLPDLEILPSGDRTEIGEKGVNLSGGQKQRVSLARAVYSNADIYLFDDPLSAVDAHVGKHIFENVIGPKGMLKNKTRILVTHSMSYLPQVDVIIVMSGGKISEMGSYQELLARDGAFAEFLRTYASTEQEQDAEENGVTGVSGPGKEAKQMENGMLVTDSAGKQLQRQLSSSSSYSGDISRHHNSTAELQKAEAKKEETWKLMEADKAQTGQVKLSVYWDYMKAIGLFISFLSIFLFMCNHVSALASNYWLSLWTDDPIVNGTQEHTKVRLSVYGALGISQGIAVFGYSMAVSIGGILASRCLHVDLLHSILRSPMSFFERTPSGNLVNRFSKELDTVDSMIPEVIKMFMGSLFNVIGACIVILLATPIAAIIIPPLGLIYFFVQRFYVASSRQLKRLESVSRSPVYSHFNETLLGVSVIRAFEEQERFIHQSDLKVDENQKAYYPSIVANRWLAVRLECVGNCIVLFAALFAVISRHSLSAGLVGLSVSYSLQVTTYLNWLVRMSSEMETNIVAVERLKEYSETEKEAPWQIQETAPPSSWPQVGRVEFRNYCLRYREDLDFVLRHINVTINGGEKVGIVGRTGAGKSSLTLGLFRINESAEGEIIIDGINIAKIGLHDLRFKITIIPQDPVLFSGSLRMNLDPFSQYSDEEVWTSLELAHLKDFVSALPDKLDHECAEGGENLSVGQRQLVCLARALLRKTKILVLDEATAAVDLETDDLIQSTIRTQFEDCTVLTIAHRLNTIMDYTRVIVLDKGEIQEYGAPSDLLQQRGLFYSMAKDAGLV
Sequence of ABCB1 (P08183 whole entry): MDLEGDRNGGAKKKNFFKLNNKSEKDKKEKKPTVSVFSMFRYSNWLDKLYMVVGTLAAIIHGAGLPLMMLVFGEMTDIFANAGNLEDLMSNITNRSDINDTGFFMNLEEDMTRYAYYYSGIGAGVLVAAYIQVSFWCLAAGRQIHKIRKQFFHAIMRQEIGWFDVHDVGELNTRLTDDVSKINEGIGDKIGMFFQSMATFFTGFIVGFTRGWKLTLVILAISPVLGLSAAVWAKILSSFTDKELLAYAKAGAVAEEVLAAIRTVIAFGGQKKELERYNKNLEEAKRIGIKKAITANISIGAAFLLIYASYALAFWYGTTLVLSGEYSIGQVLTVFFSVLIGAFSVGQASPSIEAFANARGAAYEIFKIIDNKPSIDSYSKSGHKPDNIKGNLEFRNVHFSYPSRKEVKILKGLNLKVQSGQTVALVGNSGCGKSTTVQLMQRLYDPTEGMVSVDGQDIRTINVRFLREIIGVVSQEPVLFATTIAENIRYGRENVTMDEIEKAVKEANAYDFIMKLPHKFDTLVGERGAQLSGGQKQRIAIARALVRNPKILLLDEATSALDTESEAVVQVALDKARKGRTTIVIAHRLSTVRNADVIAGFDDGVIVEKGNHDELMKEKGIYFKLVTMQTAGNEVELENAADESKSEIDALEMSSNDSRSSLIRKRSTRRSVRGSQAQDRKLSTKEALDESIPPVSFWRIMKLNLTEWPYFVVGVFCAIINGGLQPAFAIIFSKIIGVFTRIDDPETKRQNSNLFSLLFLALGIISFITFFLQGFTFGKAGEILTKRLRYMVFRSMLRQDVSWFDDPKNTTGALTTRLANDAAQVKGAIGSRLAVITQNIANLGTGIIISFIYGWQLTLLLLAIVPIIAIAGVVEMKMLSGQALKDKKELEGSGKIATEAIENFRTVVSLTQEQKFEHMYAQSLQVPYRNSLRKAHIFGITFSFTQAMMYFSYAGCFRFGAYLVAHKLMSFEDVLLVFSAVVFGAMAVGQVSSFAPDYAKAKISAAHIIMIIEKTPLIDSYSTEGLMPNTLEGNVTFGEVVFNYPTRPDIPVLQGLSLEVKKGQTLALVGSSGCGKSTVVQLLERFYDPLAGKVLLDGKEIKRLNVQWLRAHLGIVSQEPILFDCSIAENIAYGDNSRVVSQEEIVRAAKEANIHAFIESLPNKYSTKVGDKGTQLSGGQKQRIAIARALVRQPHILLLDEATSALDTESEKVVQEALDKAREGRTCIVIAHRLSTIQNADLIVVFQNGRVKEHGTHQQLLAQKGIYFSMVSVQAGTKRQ

SMILES | IC50 [1] [µM] | Emax at 2 h, 100 µM (ABCG2) [%] | inhibition at 10 min, 10 µM (ABCB1) [%] | inhibition at 1 h, 10 µM (ABCC1) [%] | Stability [2] | Activity [3] | IC50 [4] [nM] | IC50 [5] [nM]
COc1cc2c(cc1OC)CN(CCOc1ccc(/C=C/C(=O)c3cccc(NC(=O)c4ccc5ccccc5n4)c3)cc1)CC2 | 4.08 | 79 | < 25 | < 25 | Stable |  |  | 
COCCOCCOCCOc1cc2c(cc1OC)CCN(CC(=O)c1ccc(C)c(NC(=O)c3ccc4ccccc4n3)c1)C2 | 6.65 | 86 | < 25 | < 25 | Stable | Non-Toxic |  | 
COc1cc2c(cc1OC)CN(CC(=O)c1cccc(NC(=O)c3ccc4ccccc4n3)c1)CC2 | 6.73 | 77 | < 25 | < 25 | Stable |  |  | 
COCCOc1cc2c(cc1OC)CCN(CC(=O)c1ccc(C)c(NC(=O)c3ccc4ccccc4n3)c1)C2 | 23.2 | 79 | < 25 | < 25 | Stable |  |  | 
COc1cc(OC)c(C(=O)/C=C/c2ccc3nccnc3c2)cc1OC |  |  |  |  |  |  | 1400 | 
COCCOCCOCCOc1cc2c(cc1OC)CCN(CCOc1ccc(/C=C/C(=O)c3ccc(C)c(NC(=O)c4ccc5ccccc5n4)c3)cc1)C2 | 2.72 | 111 | < 25 | < 25 | Stable |  |  | 
COc1ccc(/C=C/C(=O)c2ccccc2NC(=O)c2cccs2)cc1OC |  |  |  |  |  |  |  | 501
COc1cc2c(cc1OC)CN(CC(=O)c1ccc(C)c(NC(=O)c3ccc4ccccc4n3)c1)CC2 | 8.76 | 77 | < 25 | < 25 | Stable |  |  | 
COCCOc1cc2c(cc1OC)CCN(CCOc1ccc(/C=C/C(=O)c3cccc(NC(=O)c4ccc5ccccc5n4)c3)cc1)C2 | 2.13 | 72 | < 25 | < 25 | Stable |  |  | 
COCCOCCOCCOc1cc2c(cc1OC)CCN(CCOc1ccc(/C=C/C(=O)c3cccc(NC(=O)c4ccc5ccccc5n4)c3)cc1)C2 | 2.83 | 81 | < 25 | < 25 | Stable |  |  | 
COCCOc1cc2c(cc1OC)CCN(CCOc1ccc(/C=C/C(=O)c3ccc(C)c(NC(=O)c4ccc5ccccc5n4)c3)cc1)C2 | 1.55 | 97 | < 25 | < 25 | Stable |  |  | 
COc1cc2c(cc1OC)CN(CCOc1ccc(/C=C/C(=O)c3ccc(C)c(NC(=O)c4ccc5ccccc5n4)c3)cc1)CC2 | 0.88 | 86 | < 25 | < 25 | Stable | Dose-dependent effect |  | 
COCCOc1cc2c(cc1OC)CCN(CC(=O)c1cccc(NC(=O)c3ccc4ccccc4n3)c1)C2 | 14.4 | 55 | < 25 | < 25 | Stable |  |  | 
COCCOCCOCCOc1cc2c(cc1OC)CCN(CC(=O)c1cccc(NC(=O)c3ccc4ccccc4n3)c1)C2 | 1.13 | 47 | < 25 | < 25 | Stable |  |  | 
